Screens from PubChem BioAssay.
PfG6PD inh: PfG6PD enzyme inhibitors, primary screen, biochemical, fluorescence intensity, uHTS; glucose-6-phosphate dehydrogenase-6-phosphogluconolactonase (Plasmodium falciparum 3D7); PfGluPho enzyme, NADPH resazurin-diaphorase fluorescence; inhibition, % at 20 µM; 350,000 compounds, 0.78% hits; AID 504690, 2011;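 active = inhibition reaching at least a set limit at 20 µM in the primary screen, cut at about 59% in these data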
HKDC1 inhibitor: HKDC1 hexokinase inhibitors, primary screen, biochemical, fluorescence, uHTS. Q2TB90. recombinant HKDC1, G6PDH/diaphorase resazurin coupled fluorescence. inhibition, % at 20 µM. 340,000 compounds, 0.16% hits. AID 493160, 2011;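 active = inhibition above about 35% when tested at 20 µM, limit read from the data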
Target sequence (Q2TB90 whole entry, looked up): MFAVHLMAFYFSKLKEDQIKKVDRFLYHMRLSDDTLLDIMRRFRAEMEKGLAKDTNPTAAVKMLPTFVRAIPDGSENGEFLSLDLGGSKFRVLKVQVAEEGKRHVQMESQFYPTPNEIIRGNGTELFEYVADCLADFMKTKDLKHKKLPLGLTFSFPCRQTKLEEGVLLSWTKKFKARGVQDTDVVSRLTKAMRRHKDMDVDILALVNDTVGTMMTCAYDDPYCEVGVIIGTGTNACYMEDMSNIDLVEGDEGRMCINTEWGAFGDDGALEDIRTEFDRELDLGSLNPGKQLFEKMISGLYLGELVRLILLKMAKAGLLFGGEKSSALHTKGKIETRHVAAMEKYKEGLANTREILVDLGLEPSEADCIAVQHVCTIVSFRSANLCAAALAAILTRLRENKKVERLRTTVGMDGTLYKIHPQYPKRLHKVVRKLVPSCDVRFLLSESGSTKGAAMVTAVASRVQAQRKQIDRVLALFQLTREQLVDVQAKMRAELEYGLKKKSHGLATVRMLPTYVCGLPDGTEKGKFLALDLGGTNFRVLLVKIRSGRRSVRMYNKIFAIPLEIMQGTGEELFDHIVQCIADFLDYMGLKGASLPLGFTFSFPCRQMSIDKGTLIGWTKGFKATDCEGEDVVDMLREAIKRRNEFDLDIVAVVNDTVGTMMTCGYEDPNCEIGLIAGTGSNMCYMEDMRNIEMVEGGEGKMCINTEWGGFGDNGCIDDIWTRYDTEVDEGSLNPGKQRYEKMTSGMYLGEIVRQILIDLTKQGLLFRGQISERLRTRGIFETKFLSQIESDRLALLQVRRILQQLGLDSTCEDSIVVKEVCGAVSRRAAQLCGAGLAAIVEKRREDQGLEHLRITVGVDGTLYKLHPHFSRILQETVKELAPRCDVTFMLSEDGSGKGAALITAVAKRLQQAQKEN
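Test system: recombinant HKDC1 (HK5) hexokinase enzyme, produced in-house / Doses: 20 µM test compound, 1% DMSO / Timing: 90 min, room temperature / Detection: G6PDH/diaphorase-coupled fluorescence, 1 mM NADP, 100 µM resazurin, 525/613 nm / Control set: DMSO wells with and without enzyme mix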
TbHK1 inh: Trypanosoma brucei hexokinase 1 inhibitors, primary screen, biochemical, G6PDH-coupled NADH absorbance, MLSCN library; hexokinase 1 [Trypanosoma brucei]; recombinant TbHK1, G6PDH-coupled NADH A340; inhibition, % at 10 µM; 220,000 compounds, 0.11% hits; AID 1430, 2008;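 active = inhibition of 50% or more in the single-dose primary screen; inactive = inhibition below 50%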
G6PDH counter-1: L. mesenteroides G6PDH inhibitors, counter-screen for G6PDH-coupled screening assays, biochemical, Leuconostoc mesenteroides enzyme; 200,000 compounds, 0.12% hits; inhibition, % at 5 µM; glucose-6-phosphate dehydrogenase [Leuconostoc mesenteroides]; Purified L. mesenteroides G6PDH, diaphorase/resazurin coupled fluorescence, 45 min; AID 1020, 2008; in the data active = inhibition above about 50%
Diaphorase inh: diaphorase inhibitors and chemical oxidizers, primary screen, counter-screen for diaphorase-coupled primary assays, biochemical, uHTS, resorufin fluorescence. 190,000 compounds, 0.69% hits. AID 1217, 2008. diaphorase resazurin-to-resorufin fluorescence, NADH, 16 min; bacterial (C. kluyveri) enzyme, not human. inhibition, % at 20 µM;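 active = primary screen inhibition at 20 µM above a set limit, cut at about 50% in these data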
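Detection: fluorescence of resorufin formed from resazurin, Ex 544/Em 590 nm; test system: Clostridium kluyveri diaphorase enzyme; amount: 0.14 U/mL diaphorase, enzyme working solution; times: 16-min room-temperature incubation before reading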
G6PDH counter-2: Leuconostoc G6PDH inhibition, confirmation, counter-screen for TbHK1 inhibitor project, biochemical, DPI cherry-picked compounds, single concentration; shares compounds with TbHK1 inh; purified G6PDH, NADH absorbance, 1 h; inhibition, % at 10 µM; 210 compounds, 7% hits;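 active = at least 50% inhibition in the glucose-6-phosphate dehydrogenase coupled counterscreen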
TbHK1 confirm: TbHK1 inhibitor retest, confirmation, biochemical, DPI cherry-picked primary actives | shares compounds with TbHK1 inh | recombinant TbHK1, G6PDH-coupled NADH A340 absorbance | inhibition, % at 10 µM | 210 compounds, 10% hits | AID 2560, 2010;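 active = inhibition of at least 50% in both of the two screening runs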
Hits are given with their value; - = inactive; . = no result shown. Most compounds without a hit are left out; they make up all but 1.2% or so of the library.

SMILES	PfG6PD inh	HKDC1 inhibitor	TbHK1 inh	G6PDH counter-1	Diaphorase inh	others
C[C@@H]1CN([C@H](C)CO)C(=O)c2c(c3ccccc3n2C)-c2ccccc2CO[C@H]1CN(C)Cc1ccc(Oc2ccccc2)cc1	-	.	.	.	.
C#CCOCCOCCOCCNc1nc(N2CCN(C(=O)C(Cc3cc4ccccc4[nH]3)n3cc(C(N)C(C)CC)nn3)CC2)nc(N2CCN(C(=O)C(Cc3cc4ccccc4[nH]3)n3cc(C(N)C(C)CC)nn3)CC2)n1 (stereo not drawn)	61	-	-	-	-
Cc1ccc2c(Cl)cc(Cl)c(OCC(=O)NCc3ccco3)c2n1	.	.	-	-	54
CC(C)n1c(SCC(=O)N2c3ccccc3CCc3ccccc32)nc2c1c(=O)n(C)c(=O)n2C	.	.	-	.	.
COc1cc(/C=C(\C#N)c2nc3ccccc3[nH]2)cc(OC)c1O	-	-	-	-	51
O=C(N[C@@H](Cc1ccccc1)C(=O)N1CCN(S(=O)(=O)c2ccc(F)cc2)CC1)c1ccco1	-	-	.	.	.
COc1ccc2c(Cl)cc(NC(=O)Nc3c(C)cccc3C)nc2c1	-	.	.	.	.
CC(C)c1nnc(NC(=O)CCS(=O)(=O)c2ccccc2)s1	-	-	.	.	.
CC(C)CC(C(=O)Nc1oc(-c2ccco2)c(-c2ccco2)c1C#N)N1C(=O)c2ccccc2C1=O (stereo not drawn)	-	-	-	-	56
C=C(C)COc1ccc(-c2ncnc(C(F)(F)F)c2-c2ccccc2)c(O)c1	-	-	.	.	.
CCn1c(C)nc2cc(C(=O)N/N=C/c3ccccc3)ccc21	-	-	-	-	-
CC(On1c(-c2ccccc2)nc2ccc(Cl)cc21)C(=O)O (stereo not drawn)	-	-	-	-	-
Nc1ccc(Br)c2cccnc12	63	-	-	-	-
CCCCc1oc2ccccc2c1C(=O)c1cc(I)c(OCCN(CC)CC)c(I)c1	-	-	63	-	-	G6PDH counter-2=-;TbHK1 confirm=-
Cc1ccc2c(Cl)cc(Cl)c(OCC(=O)NC(=O)NCc3ccco3)c2n1	-	-	-	-	-
CN(C)c1cccc2c(/C=N/O)ccc(N(C)C)c12	-	-	-	-	-
COc1ccc(N=Nc2ccc(O)c3ncccc23)cc1	-	-	-	.	.
CCN(CC)CCn1c2ccccc2c2n[nH]c(=S)nc21	64	-	.	.	.
C1CCN=C(Nc2nn[nH]n2)CC1	-	-	55	-	-	G6PDH counter-2=-;TbHK1 confirm=-
CCCCOc1ccc(C(=O)NNC(=S)NC(=O)CC)cc1	-	-	58	-	-	G6PDH counter-2=-;TbHK1 confirm=-
O=C(Cc1ccccc1)NC(Nc1cccc2ccccc12)C(Cl)(Cl)Cl (stereo not drawn)	-	-	-	-	69
O=S(=O)(c1ccc2ccccc2c1)N1CCOCC1	-	-	.	.	.
CCS(=O)(=O)N1CCC(C(=O)NCCN2CCN(Cc3ccccc3)CC2)CC1	-	-	50	-	-	G6PDH counter-2=-;TbHK1 confirm=-
Nc1ccc2c(c1)C(=O)c1ccccc1-2	-	-	.	.	.
COc1ccc(S(=O)(=O)Nc2ccc(C)c(S(=O)(=O)N3CCOCC3)c2)cc1[N+](=O)[O-]	-	-	.	.	.
SMILES	PfG6PD inh	HKDC1 inhibitor	TbHK1 inh	G6PDH counter-1	Diaphorase inh	others
CN(C)c1nc(N)c2ncc(=S)[nH]c2n1	-	-	-	-	51.9
CCN1c2ccccc2N(C)C1(C)c1ccccc1 (stereo not drawn)	67.5	-	-	-	58.6
O=C1/C(=C\c2cccnc2)SC(=S)N1c1ccc(F)cc1	-	-	-	-	-
CC(=O)Nc1nc2ccccc2n1CCOc1ccccc1Cl	-	-	52	-	-	G6PDH counter-2=-;TbHK1 confirm=-
O=C(NC1CCS(=O)(=O)C1)/C(=C/c1ccco1)NC(=O)c1ccccc1 (stereo not drawn)	-	-	-	-	54.9
c1cc(-c2nnc(-c3ccncc3)o2)ccn1	-	-	74	-	-	G6PDH counter-2=-;TbHK1 confirm=-
Cc1ccc(OCC(=O)N/N=C/c2cn(C)c3ccccc23)cc1	-	-	-	.	.
Cn1c(SCc2cccc(F)c2)nnc1-c1ccccn1	-	-	55	-	-	G6PDH counter-2=-;TbHK1 confirm=-
Cc1noc(C)c1NC(=O)N(C)C[C@@H]1Oc2cc(Br)ccc2S(=O)(=O)N([C@H](C)CO)C[C@@H]1C	-	.	.	.	.
COc1cccc(/C=N/Nc2nnc(C)n2N)c1O	-	-	.	.	.
Cc1cccc(NC(=O)CC2Nc3cccc4cccc(c34)NC2=O)c1 (stereo not drawn)	-	-	-	-	68
COc1ccc(OC)c(C2CC(=O)NC(SC)=C2C#N)c1 (stereo not drawn)	-	-	-	-	-
O=C(NCC1CCCO1)C1CCN(S(=O)(=O)c2cc(Cl)ccc2Cl)CC1 (stereo not drawn)	-	-	.	.	.
O=C(N/N=C/c1cccc(OC2CSC2)c1)c1ccccc1O	-	-	-	-	-
COc1cccc(CN2CCN(Cc3cc(OC)c(OC)cc3[N+](=O)[O-])CC2)c1	-	-	-	-	50
O=C(O)c1ccc2nc(-c3ccco3)c(-c3ccco3)nc2c1	-	-	-	-	84
Cc1ccc(O)c(CP(=O)(c2ccccc2)c2ccccc2)c1	-	-	-	-	-
CC1(C)CC(=O)C/C(=N/NC(=O)COc2ccc3ccccc3c2Br)C1	-	-	.	.	.
CN=c1scc(-c2cccs2)n1/N=C/c1ccc(O)c(O)c1O	-	-	-	-	68
Cc1ccccc1N=Nc1ccc(O)c2ncccc12	-	-	64	-	-	G6PDH counter-2=-;TbHK1 confirm=-
COCCNC(=O)CN(Cc1ccc2c(c1)OCO2)C(=O)CCC(=O)Nc1nccs1	-	-	53	-	-	G6PDH counter-2=-;TbHK1 confirm=-
O=C(N/N=C\c1ccc(-c2ccccc2[N+](=O)[O-])o1)C1COc2ccccc2O1 (stereo not drawn)	-	-	-	-	-
O=C1c2ccccc2C(=O)N1/N=C/c1ccc(O)c(O)c1O	98	-	-	.	.
